Experimental data collected from several papers.
Each line is one published result; the experiments were not run side by side.
CDK2 with cyclin A2: Cyclin-dependent kinase 2, with cyclin A2 (CDK2, Homo sapiens, UniProt P24941)
ST14: Suppressor of tumorigenicity 14 protein (ST14, Homo sapiens, UniProt Q9Y5Y6)

| Structure (SMILES) | target | assay | setting | measurement | value |
| --- | --- | --- | --- | --- | --- |
| COc1cc(-c2cncc3c2CN(C)Cc2cc(N4CCNCC4)ccc2-3)cc(OC)c1OC | Serine/threonine-protein kinase D3 (PRKD3, Homo sapiens, UniProt O94806) | enzyme activity, inhibitor | 1 µM | remaining activity | 92% |
| CNC(=O)c1cc(Oc2ccc(NC(=O)Nc3ccc(Cl)c(C(F)(F)F)c3)cc2)ccn1 | CDK2 with cyclin A2 | enzyme activity, inhibitor | 20 nM | inhibition | 43.1% |
| C=CC(=O)N1CCC(COCC(=O)N2CCN(c3nc(-c4cnc(N)nc4C(F)F)nc(N4CCOC[C@@H]4C)n3)CC2)CC1 | ALK tyrosine kinase receptor (ALK, Homo sapiens, UniProt Q9UM73, L1196M) | binding, competition with immobilised ligand | 1 µM | remaining binding | 77% |
| CC[C@@H](C)[C@H](NC(=O)[C@H](Cc1cscn1)NC(=O)CCc1ccccc1)C(=O)N[C@@H](CCCNC(=N)N)C(=O)c1nc2ccccc2s1 | ST14 | enzyme activity, inhibitor | 0.1 µM | remaining activity | 4% |
| CNc1ncc2c(/C=C/C(=O)N3CCC(OC)CC3)nn(Cc3cccc(C(F)(F)F)c3)c2n1 | ALK tyrosine kinase receptor (ALK, Homo sapiens, UniProt Q9UM73) | enzyme activity, inhibitor, radiometric | 1 µM | remaining activity | 83% |
| Cc1cc([C@@H](C)Nc2ccccc2C(=O)O)c2nc(N3CCC(F)(F)CC3)c(C#N)c(=O)n2c1 | Angiopoietin-1 receptor (TEK, Homo sapiens, UniProt Q02763) | binding, competition with immobilised ligand | 10 µM | remaining binding | 100% |
| N=C(N)NCCC[C@H](NC(=O)[C@H](Cc1ccccc1I)NC(=O)[C@H](Cc1cscn1)NC(=O)CCc1ccccc1)C(=O)c1nc2ccccc2s1 | ST14 | enzyme activity, inhibitor | 0.1 µM | remaining activity | 90% |
| CC(=O)Nc1c(N)nc(SCC(=O)NN)[nH]c1=O | CDK2 with cyclin A2 | enzyme activity, inhibitor | 1 µM | inhibition | 73% |
| N=C(N)NCCC[C@H](NC(=O)[C@H](Cc1ccc(C(=O)c2ccccc2)cc1)NC(=O)[C@H](Cc1cscn1)NC(=O)CCc1ccccc1)C(=O)c1nc2ccccc2s1 | ST14 | enzyme activity, inhibitor | 0.1 µM | remaining activity | 89% |
| CC(=O)Nc1c(N)nc(SCC(=O)N/N=C/c2ccc([N+](=O)[O-])cc2)[nH]c1=O | CDK2 with cyclin A2 | enzyme activity, inhibitor | 200 pM | inhibition | 1.89% |
